Compound activity: PubChem, Johns Hopkins Ion Channel Center
The list is not random: actives were taken first. Their share in the collection is about 3.7%.
KCNQ1 pot: potentiates or activates the human KCNQ1 potassium channel. 0.35% of 310,000 active. P51787. CHO-K1 KCNQ1, thallium flux FluxOR fluorescence; stronger effect = higher value. B-score at 10 µM. AID 2648;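 active means fluorescence ratio B-score, a plate-corrected score, at least three library SD, with initial intensity B-score within 5 SD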
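Doses: Single concentration per compound, DMSO matched to controls | Test system: KCNQ1-transfected CHO-K1 cells | Timing: 90 min dye loading and 20 min compound exposure, both at room temperature | Measured by: Kinetic FluxOR thallium fluorescence, 10-s 1-Hz baseline, 110-s post-stimulus read | Medium: Assay buffer with matched DMSO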
KCNQ1 inh: inhibitors of human KCNQ1 potassium channel | B-score at 10 µM | CHO-K1 KCNQ1, FluxOR thallium flux fluorescence; stronger effect = higher value | 1.3% of 310,000 active | P51787;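 active means compounds whose thallium flux B-score, printed positive for inhibition, exceeds three library SD while starting fluorescence stays within three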;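 further: channel opened by potassium depolarization with thallium stimulus after 20 min compound exposure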
Kir21 block: inhibitors of mouse Kir2.1 inward-rectifier potassium channel; HEK293-Kir2.1, FluxOR thallium flux fluorescence; stronger effect = lower value; B-score at 10 µM; 0.85% of 310,000 active; P35561;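 active means fluorescence ratio B-score at or below minus 3 SD of library scores, with starting-brightness B-score within 2 SD, cut at about -4.2 in these data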;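 further: channel flux triggered by added potassium and thallium sulfate stimulus; B-score of peak minus minimum fluorescence over baseline after thallium stimulus; more negative B-score means stronger Kir2.1 block with less thallium influx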
KCNK3 inh: human KCNK3 channel inhibition, primary screen; O14649; CHO-KCNK3 thallium flux, FluxOR fluorescence; stronger effect = lower value; B-score at 10 µM; 0.84% of 340,000 active; AID 602410;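 active means B-score under library mean minus 4 SD, starting fluorescence ratio at most library mean plus 5 SD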;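 further: more negative B-score means stronger inhibition of thallium flux through KCNK3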
KCNK9 block: inhibitors of human KCNK9 two-pore domain potassium channel | Q9NPC2 | HEK293 KCNK9, FluxOR thallium flux fluorescence; stronger effect = lower value | B-score at 10 µM | 1.2% of 310,000 active;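 active means ratio B-score over 3 SD below the library mean, with starting fluorescence within 5 SD of its mean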;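 further: negative B-score means less thallium flux so channel inhibition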
hERG protect: shields human hERG channel from block by proarrhythmic agents. Q12809. CHO-hERG, FluxOR thallium flux, dofetilide IC70 present. activation (rescue from dofetilide block), less the hit threshold, % at 10 µM. 0.51% of 310,000 active. AID 1511;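 active means activation above the mean of controls blocked by dofetilide plus 5 SD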;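 further: thallium influx through hERG after potassium depolarization seen as dye fluorescence rise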
KCNQ1 inh valid: confirmation of human KCNQ1 potassium channel inhibitors | shares compounds with KCNQ1 inh | KCNQ1 cell line, FluxOR thallium flux fluorescence | inhibition, % at 10 µM | 93% of 1,600 active | AID 588353;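 active means primary screen active, with duplicate mean exceeding buffer control mean plus 3 SD of buffer wells, cut at about 28% in these data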
CHO KCNQ1 ctr: activity in parental CHO cells lacking KCNQ1; 21% of 1,600 active; shares compounds with KCNQ1 inh; fluorescence ratio (Tl flux) at 10 µM; parental CHO-K1, FluxOR thallium flux fluorescence ratio; stronger effect = lower value; zero means no signal rise above baseline;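 active means mean of duplicate thallium-flux fluorescence ratios in parental host cells more than 5 SD below the buffer control mean, cut at about 0.38 in these data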;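 further: ratio is peak minus minimum fluorescence divided by baseline fluorescence; actives read low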
KCNQ1 ephys val: blocks human KCNQ1 current in automated patch clamp | shares compounds with KCNQ1 inh | KCNQ1-CHO cells | calls only at 10 µM | 20% of 490 active | AID 624120;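 active means KCNQ1 current drop exceeding 3 SD of negative control wells, seen in both duplicate runs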;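 further: steady state current during a 2 s step from -80 to +40 mV; negative values mean current inhibition and positive values mean potentiation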
KCNQ2 inh: rat KCNQ2 inhibition in KCNQ1 inhibitor specificity screen; shares compounds with KCNQ1 inh; KCNQ2 cells, FluxOR thallium flux fluorescence; inhibition, % at 10 µM; 71% of 1,600 active;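 active means mean percent inhibition of the KCNQ2 thallium signal more than 5 SD above the buffer-only control wells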;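 further: KCNQ2 expressed in CHO cells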
KCNQ1 KCNE1 spec: human KCNQ1/KCNE1 inhibition in KCNQ1 specificity screen. shares compounds with KCNQ1 inh. KCNQ1/KCNE1 cells, FluxOR thallium flux fluorescence. inhibition, % at 10 µM. 77% of 1,600 active. AID 652147;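 active means mean percent inhibition of duplicate wells above the buffer-only control mean plus 3 SD of those controls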
Target sequence (P51787 whole entry, looked up): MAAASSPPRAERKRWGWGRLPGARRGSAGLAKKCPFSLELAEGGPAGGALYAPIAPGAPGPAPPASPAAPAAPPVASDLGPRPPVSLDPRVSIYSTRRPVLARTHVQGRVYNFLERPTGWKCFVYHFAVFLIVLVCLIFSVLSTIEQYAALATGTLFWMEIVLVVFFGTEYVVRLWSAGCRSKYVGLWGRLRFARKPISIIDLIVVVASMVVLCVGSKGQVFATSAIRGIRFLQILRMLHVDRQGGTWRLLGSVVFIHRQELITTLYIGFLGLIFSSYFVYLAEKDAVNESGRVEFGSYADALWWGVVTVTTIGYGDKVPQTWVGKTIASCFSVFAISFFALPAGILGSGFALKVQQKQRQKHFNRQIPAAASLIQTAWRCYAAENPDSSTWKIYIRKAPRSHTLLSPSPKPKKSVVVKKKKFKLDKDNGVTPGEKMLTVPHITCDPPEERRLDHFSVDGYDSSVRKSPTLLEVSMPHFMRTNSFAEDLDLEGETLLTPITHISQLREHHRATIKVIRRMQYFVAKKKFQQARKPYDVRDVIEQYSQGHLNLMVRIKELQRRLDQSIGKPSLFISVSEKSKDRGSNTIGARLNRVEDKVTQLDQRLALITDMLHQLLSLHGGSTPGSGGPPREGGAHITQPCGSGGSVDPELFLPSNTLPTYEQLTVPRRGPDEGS
A number is an active result; 0 = inactive; - = no result given; + = active, no number.

SMILES	KCNQ1 pot	KCNQ1 inh	Kir21 block	KCNK3 inh	KCNK9 block	hERG protect	KCNQ1 inh valid	CHO KCNQ1 ctr	KCNQ2 inh	KCNQ1 KCNE1 spec	others
COc1ccc(OC)c(NC(=O)c2ccc3c(c2)OCO3)c1	0	0	0	0	0	0	-	-	-	-
Cc1cccc(C)c1NC(=S)NCCSc1ccc(Cl)cc1	0	6	0	0	0	0	90	0	110%	96%	KCNQ1 ephys val=0
CCN(C(=O)CSc1nc(C)c(C)c(C)n1)C1CCS(=O)(=O)C1 (centres undefined)	-	-	-	0	-	-	-	-	-	-
COc1ccccc1NC(=O)c1ccc(CN(c2cc(Cl)ccc2C)S(=O)(=O)c2ccccc2)cc1	0	0	0	0	0	0	-	-	-	-
CC(=O)c1ccc(NC(=O)CC(C)S(=O)(=O)c2ccc3c(c2)CCN3C(C)=O)cc1 (centres undefined)	0	0	0	0	0	0	-	-	-	-
CCOc1ccc(-c2cc(C(=O)NCCCn3ccnc3)c3ccccc3n2)cc1	0	6	0	0	0	0	26	0	86%	43%
CC(=O)Nc1ccc(S(=O)(=O)NCCc2cn3nc(C)c(C)nc3n2)cc1	0	0	0	0	0	0	-	-	-	-
C/C(=N\NC(=O)c1ccn(C)n1)c1ccc(NC(=O)C2CCCC2)cc1	0	0	0	0	0	0	-	-	-	-
Cc1ccc(CNCC(O)(c2ccccc2)c2ccc(Cl)cc2)cc1 (centres undefined)	0	6	0	0	0	0	116	0	92%	42%	KCNQ1 ephys val=0
O=C(NC(=S)Nc1ccccc1N1CCN(C(=O)c2ccccc2)CC1)c1ccccc1F	0	10	0	0	0	0	84.0	0	110.3%	111.5%
O=C(Nc1ccccc1)Nc1ccccc1NS(=O)(=O)c1cccs1	0	10	0	0	0	0	64	0	64%	0
Fc1ccc(CNC(=S)Nc2ccc(OC(F)F)cc2)cc1	0	7	0	0	0	0	56	0	0	40%
CC(C)(C)c1cc(NCc2ccccn2)n2ncc(-c3ccccc3)c2n1	0	7	0	0	0	0	72	0	0	61%
O=C(O)CNC(=O)c1ccc(Oc2c(F)c(F)c(Oc3ccc(C(=O)NCC(=O)O)cc3)c(F)c2F)cc1	0	0	0	0	0	0	-	-	-	-
Cc1csc2c(N3CCN(C(=S)Nc4ccc(C(F)(F)F)cc4)CC3)ncnc12	0	12	0	0	0	0	82	0	0	178%
Cc1cccc(C(=O)Nc2cccc3cccnc23)c1	0	0	0	0	0	0	-	-	-	-
Cc1cc(NCC2CCCCC2)nc2ccccc12	0	7	0	0	0	0	68.0	0	0	66.5%
CC(C)[C@H](NC(=O)c1ccc(Br)cc1)C(=O)NC1CCCCC1	-	-	-	0	-	-	-	-	-	-
CC(=O)Nc1sc(C)c(C)c1C(=O)OCC(=O)Nc1ccccc1	-	-	-	0	-	-	-	-	-	-
Cn1c(N)c(C(=O)COC(=O)/C=C/c2cccc(Cl)c2)c(=O)n(C)c1=O	-	-	-	0	-	-	-	-	-	-
CC1Sc2ccc(S(=O)(=O)N3CCC(C(=O)Nc4cccc(Cl)c4)CC3)cc2NC1=O (centres undefined)	0	11	0	0	0	0	150	0	129%	160%
O=C(CCCOc1ccccc1)N1CCCc2ccccc21	0	0	0	0	0	0	-	-	-	-
CC(C)[C@H](NC(=O)c1ccco1)C(=O)Nc1ccc(OC(F)F)cc1	0	0	0	0	0	0	-	-	-	-
O=C(CCN1CCOCC1)c1ccc2c(c1)OCCO2	0	8	0	0	0	0	63.5	0.358	0	60.0%
